In ChEMBL document CHEMBL1133462, “Discovery of novel and potent retinoic acid receptor alpha agonists: syntheses and evaluation of benzofuranyl-pyrrole and benzothiophenyl-pyrrole derivatives” (2000):

Key:
[1] = biological target: T1, Retinoic acid receptor beta (Homo sapiens) (UniProt P10826); test: Relative transcriptional activation in COS cells expressing Retinoic acid receptor beta compared to ATRA; type: functional, cell-based
T1 sequence (whole entry): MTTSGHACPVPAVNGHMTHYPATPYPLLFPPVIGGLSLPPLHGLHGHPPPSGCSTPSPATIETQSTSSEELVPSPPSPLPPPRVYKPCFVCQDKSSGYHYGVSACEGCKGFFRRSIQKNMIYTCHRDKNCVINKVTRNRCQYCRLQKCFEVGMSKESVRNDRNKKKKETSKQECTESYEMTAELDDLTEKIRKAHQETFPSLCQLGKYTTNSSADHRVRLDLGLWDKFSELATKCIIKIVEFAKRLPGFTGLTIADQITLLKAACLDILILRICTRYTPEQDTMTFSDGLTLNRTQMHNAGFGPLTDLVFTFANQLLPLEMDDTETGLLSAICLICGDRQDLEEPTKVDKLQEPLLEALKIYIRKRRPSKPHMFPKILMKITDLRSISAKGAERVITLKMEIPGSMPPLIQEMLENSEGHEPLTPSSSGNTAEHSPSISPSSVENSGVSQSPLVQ
In short: (§1)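 COS-1 cells were lipofected with receptor and reporter vectors. After 4 h the medium was changed to DMEM/10% FBS for a further 20 h, then cells were reseeded at 3 × 10⁴/well. After 6 h, compounds were added in log dilutions from 3.0 × 10^-6 to 1.0 × 10^-10 M, in duplicate, for 48 h. Supernatant PLAP activity was measured. EC30 (concentration giving 30% of maximal response) was normalized to ATRA EC30. Values averaged from at least two experiments.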

[2] = biological target: T2, Retinoic acid receptor gamma (Homo sapiens) (UniProt P13631); test: Relative transcriptional activation in COS cells expressing Retinoic acid receptor gamma compared to ATRA; type: functional, cell-based; in short: as §1
T2 sequence (whole entry): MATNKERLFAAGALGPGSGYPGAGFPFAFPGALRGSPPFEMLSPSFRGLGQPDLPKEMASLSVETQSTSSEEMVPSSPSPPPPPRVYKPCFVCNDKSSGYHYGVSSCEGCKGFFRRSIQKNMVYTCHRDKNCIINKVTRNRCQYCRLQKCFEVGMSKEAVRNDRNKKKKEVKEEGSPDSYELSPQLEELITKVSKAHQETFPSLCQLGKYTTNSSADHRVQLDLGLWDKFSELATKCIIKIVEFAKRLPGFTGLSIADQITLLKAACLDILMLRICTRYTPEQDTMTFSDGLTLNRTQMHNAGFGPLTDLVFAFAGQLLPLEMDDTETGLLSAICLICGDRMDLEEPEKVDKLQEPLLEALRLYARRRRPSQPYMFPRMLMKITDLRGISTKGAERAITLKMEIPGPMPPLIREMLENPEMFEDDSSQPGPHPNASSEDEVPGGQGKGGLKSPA

[3] = biological target: T3, Retinoic acid receptor alpha (Homo sapiens) (UniProt P10276); test: Relative transcriptional activation in COS cells expressing Retinoic acid receptor alpha compared to ATRA; type: functional, cell-based; in short: as §1
T3 sequence (whole entry): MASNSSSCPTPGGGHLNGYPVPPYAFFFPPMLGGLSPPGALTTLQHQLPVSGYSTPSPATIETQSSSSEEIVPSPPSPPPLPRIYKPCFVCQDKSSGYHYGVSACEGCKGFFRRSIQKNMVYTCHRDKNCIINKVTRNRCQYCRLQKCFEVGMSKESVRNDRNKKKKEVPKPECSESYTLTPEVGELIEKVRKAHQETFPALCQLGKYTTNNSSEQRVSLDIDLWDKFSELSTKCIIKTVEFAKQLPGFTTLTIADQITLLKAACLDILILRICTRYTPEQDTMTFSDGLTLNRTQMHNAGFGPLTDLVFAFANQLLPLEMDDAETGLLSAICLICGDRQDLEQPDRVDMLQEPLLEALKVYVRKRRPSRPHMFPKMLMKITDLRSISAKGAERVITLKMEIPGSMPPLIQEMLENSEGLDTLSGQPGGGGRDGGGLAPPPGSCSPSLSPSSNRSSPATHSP

[4] = biological target: T3, Retinoic acid receptor alpha (Homo sapiens); test: Inhibition of [3H]-ATRA binding to Retinoic acid receptor alpha (RAR-alpha)
In short: (§2)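 Competitive binding of [³H]ATRA to individual RAR subtypes. Each IC50 was divided by the ATRA IC50 to give a relative IC50. Reported as mean ± SEM, averaged from at least two experiments.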

[5] = Inhibition of LPS-induced mouse B-lymphocyte proliferation (Mean of IC50/ATRA IC50); type: functional
In short: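 BALB/c splenocytes at 1.2 × 10⁵ cells/well in RPMI-1640 with 50 µM 2-mercaptoethanol, 10% FBS and 5 µg/mL E. coli LPS. Compounds were tested in log dilutions from 1.0 × 10^-6 to 1.0 × 10^-12 M final, in triplicate, for 3 days at 37 °C and 5% CO₂. IC50 was fitted by nonlinear regression and divided by the ATRA IC50. Reported as mean ± SEM of triplicates.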

[6] = biological target: T1, Retinoic acid receptor beta (Homo sapiens); test: Inhibition of [3H]ATRA binding to Retinoic acid receptor beta (RAR-beta); in short: as §2

Cc1ccc2cc(-c3ccc(-c4ccc(C(=O)O)cc4)[nH]3)oc2c1C
Relative EC30 [1]: 160 nM | Relative EC30 [2]: 2000 nM | Relative EC30 [3]: 3.1 nM | Relative IC50 [4]: 12 nM | Relative IC50 [5]: 2.4

Cc1cc(C)c2oc(-c3ccc(-c4ccc(C(=O)O)cc4)[nH]3)cc2c1C
Relative EC30 [1]: 200 nM | Relative EC30 [2]: 480 nM | Relative EC30 [3]: 2 nM | Relative IC50 [4]: 9.4 nM | Relative IC50 [5]: 2.2

O=C(O)c1ccc(-c2ccc(-c3cc4c(C(F)(F)F)ccc(F)c4o3)[nH]2)cc1
Relative IC50 [6]: 500 nM | Relative EC30 [1]: 8.5 nM | Relative EC30 [2]: 110 nM | Relative EC30 [3]: 0.29 nM | Relative IC50 [4]: 1.9 nM | Relative IC50 [5]: 0.37

Cc1ccc(C)c2oc(-c3ccc(-c4ccc(C(=O)O)cc4)[nH]3)cc12
Relative IC50 [6]: 490 nM | Relative EC30 [1]: 25 nM | Relative EC30 [2]: 240 nM | Relative EC30 [3]: 0.37 nM | Relative IC50 [4]: 1.4 nM | Relative IC50 [5]: 0.76

COc1ccc(C)c2oc(-c3ccc(-c4ccc(C(=O)O)cc4)[nH]3)cc12
Relative EC30 [1]: 730 nM | Relative EC30 [2]: 3700 nM | Relative EC30 [3]: 6 nM | Relative IC50 [4]: 15 nM | Relative IC50 [5]: 4.7

O=C(O)c1ccc(-c2ccc(-c3cc4c(Cl)ccc(Cl)c4o3)[nH]2)cc1
Relative IC50 [6]: 690 nM | Relative EC30 [1]: 110 nM | Relative EC30 [2]: 820 nM | Relative EC30 [3]: 0.7 nM | Relative IC50 [4]: 1.5 nM | Relative IC50 [5]: 1.3

Cc1ccc(C)c2sc(-c3ccc(-c4ccc(C(=O)O)cc4)[nH]3)cc12
Relative EC30 [1]: 130 nM | Relative EC30 [2]: 840 nM | Relative EC30 [3]: 1.3 nM | Relative IC50 [4]: 6.1 nM | Relative IC50 [5]: 0.75

Cc1cccc2cc(-c3ccc(-c4ccc(C(=O)O)cc4)[nH]3)oc12
Relative EC30 [1]: 92 nM | Relative EC30 [2]: 1000 nM | Relative EC30 [3]: 0.8 nM | Relative IC50 [4]: 1.6 nM | Relative IC50 [5]: 0.98

Cc1cc(C)c2oc(-c3ccc(-c4ccc(C(=O)O)cc4)[nH]3)cc2c1
Relative EC30 [1]: 380 nM | Relative EC30 [2]: 890 nM | Relative EC30 [3]: 1 nM | Relative IC50 [4]: 16 nM | Relative IC50 [5]: 1.2

Cc1cc(C)c2sc(-c3ccc(-c4ccc(C(=O)O)cc4)[nH]3)cc2c1
Relative EC30 [1]: 1300 nM | Relative EC30 [2]: 2900 nM | Relative EC30 [3]: 2.4 nM | Relative IC50 [4]: 62 nM | Relative IC50 [5]: 3.6
